Source: ChEMBL document CHEMBL1833821, “Defining the structural parameters that confer anticonvulsant activity by the site-by-site modification of (R)-N'-benzyl 2-amino-3-methylbutanamide” (J Med Chem, 2011)
Calls of active or inactive are those of the source.

Legend:
Mus musculus [1] = test: Neurotoxicity in ip dosed albino CF1 mouse assessed as time of peak effect by rotarod test; assay type: toxicity, organism-based; conditions: in vivo
[2] = Neurotoxicity in ip dosed albino CF1 mouse assessed as minimal motor coordination impairment by rotarod test; assay type: toxicity, organism-based; conditions: in vivo
[3] = Neurotoxicity in po dosed albino Sprague-Dawley rat; assay type: toxicity, organism-based; conditions: in vivo
Summary of the method: (§1)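 Adult male albino Sprague-Dawley rats given compound orally under NINDS ASP. Behavioral toxicity was scored by the positional sense test or the gait and stance test. TD50 in mg/kg, with time in hours bracketed.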

Mus musculus [4] = test: Anticonvulsant activity in ip dosed NMRI mouse assessed as protection against maximal electroshock-induced seizures after 30 mins in presence of 50 miliamperes of electric current; assay type: functional; conditions: 0.5 h
Rattus norvegicus [5] = test: Behavioral toxicity in po dosed albino Sprague-Dawley rat assessed as time of peak effect; assay type: organism-based; conditions: in vivo; summary of the method: as §1
Mus musculus [6] = test: Anticonvulsant activity in ip dosed albino CF1 mouse assessed as protection against maximal electroshock-induced seizures in presence of 50 miliamperes of electric current; assay type: functional
Summary of the method: (§2)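 Adult male albino CF-1 (Carworth Farms No. 1) mice dosed ip under NINDS ASP; MES test. Compounds with sufficient activity got a dose-response curve (4–6 doses, n = 8 per dose) at the time of peak effect (h, bracketed).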

Mus musculus [7] = test: Anticonvulsant activity in ip dosed albino CF1 mouse assessed as protection against subcutaneous metrazol-induced seizures; assay type: functional, organism-based
Summary of the method: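 Male albino CF-1 mice dosed ip under NINDS ASP; subcutaneous pentylenetetrazol (Metrazol) seizure threshold test.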

Rattus norvegicus [8] = test: Anticonvulsant activity in po dosed albino Sprague-Dawley rat assessed as time of peak effect by maximal electroshock seizures test in presence of 150 miliamperes of electric current; assay type: functional
Summary of the method: (§3)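 Adult male albino Sprague-Dawley rats dosed orally under NINDS ASP; MES test. ED50 in mg/kg, with time of testing noted in hours in brackets.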

Rattus norvegicus [9] = test: Anticonvulsant activity in po dosed albino Sprague-Dawley rat assessed as protection against maximal electroshock-induced seizures in presence of 150 miliamperes of electric current; assay type: functional; summary of the method: as §3
Mus musculus [10] = test: Anticonvulsant activity in ip dosed albino CF1 mouse assessed as time of peak effect by maximal electroshock seizures test in presence of 50 miliamperes of electric current; assay type: functional; summary of the method: as §2
Mus musculus [11] = species: Mus musculus; test: Protective index, ratio of TD50 for albino CF1 mouse by rotarod test to ED50 for albino CF1 mouse by maximal electroshock seizures test; assay type: functional
Summary of the method: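 Mouse protective index calculated as rotorod TD50 divided by MES ED50, both from ip dosing of male CF-1 mice at the NINDS ASP.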

Rattus norvegicus [12] = species: Rattus norvegicus; test: Protective index, ratio of TD50 for albino Sprague-Dawley rat to ED50 for albino Sprague-Dawley rat by maximal electroshock seizures test; assay type: functional
Summary of the method: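 Rat protective index calculated as behavioral toxicity TD50 divided by MES ED50, both after oral dosing of male Sprague-Dawley rats at the NINDS ASP.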

SMILES	Time (Mus musculus [1])	TD50 [2]	TD50 [3]	ED50 (Mus musculus [4])	Time (Rattus norvegicus [5])	ED50 (Mus musculus [6])	Activity (Mus musculus [7])	Time (Rattus norvegicus [8])	ED50 (Rattus norvegicus [9])	Time (Mus musculus [10])	PI (Mus musculus [11])	PI (Rattus norvegicus [12])
CCCC(=O)NCc1ccccc1	0.5 h	100 mg/kg	> 30 mg/kg									
CN[C@@H](C(=O)NCc1ccccc1)C(C)C				25 mg/kg								
CC(C)[C@@H](N)CNCc1ccccc1	0.5 h	100 mg/kg	> 30 mg/kg		0.25 h	30 mg/kg	inactive	0.25 h	> 30 mg/kg	0.5 h		
CC(=O)NC(C(=O)NCc1ccccc1)c1ccccc1 (racemic)						20 mg/kg						
CC[C@@H](O)C(=O)NCc1ccccc1	0.5 h	100 mg/kg	> 30 mg/kg		0.25 h	100 mg/kg	inactive	0.25 h	> 30 mg/kg	0.5 h		
CC(C)[C@@H](N)C(=O)NCCCCc1ccccc1	0.25 h	38 mg/kg	> 30 mg/kg		0.25 h	11 mg/kg	inactive	0.25 h	> 30 mg/kg	0.25 h	3.5	
CC(C)[C@@H](N)C(=O)NCCc1cccc(F)c1	0.25 h	67 mg/kg	> 500 mg/kg			20 mg/kg		0.5 h	38 mg/kg	0.25 h	3.4	
CCC1(c2ccccc2)C(=O)NC(=O)NC1=O [PHENOBARBITAL]	0.5 h				0.5 h	22 mg/kg		5 h	9.1 mg/kg	1 h	3	>100
CC(C)[C@H](C(=O)NCc1ccccc1)N(C)C	0.5 h	100 mg/kg				30 mg/kg	inactive			0.5 h		
CC(C)[C@@H](N)C(=O)NCC1CCCCC1	0.5 h	100 mg/kg	> 30 mg/kg		0.25 h	30 mg/kg	inactive	0.25 h	15 mg/kg	0.5 h		
CC(C)[C@@H](N)C(=O)NCc1ccccc1OC(F)(F)F	0.25 h	51 mg/kg	> 500 mg/kg			9.2 mg/kg	inactive	0.5 h	33 mg/kg	0.25 h	5.5	>15
CC(C)[C@@H](N)C(=O)NCCc1ccc(F)cc1		30 mg/kg				10 mg/kg						
CC(C)[C@@H](N)C(=O)OCc1ccccc1	0.5 h	> 300 mg/kg	> 30 mg/kg		0.25 h	> 300 mg/kg	inactive	0.25 h	> 30 mg/kg	0.5 h		
CC(C)[C@@H](N)C(=O)NCCCc1ccccc1	0.25 h	43 mg/kg	> 30 mg/kg		0.25 h	16 mg/kg	inactive	0.25 h	< 30 mg/kg	0.25 h	2.7	
CCCC(CCC)C(=O)[O-].[Na+] [VALPROATE SODIUM]	0.25 h				0.5 h	270 mg/kg		0.5 h		0.5 h		
CC(C)[C@@H](N)C(=O)CCc1ccccc1.Cl		100 mg/kg				30 mg/kg	inactive					
CC[C@H](C)C(=O)NCc1ccccc1	0.5 h	300 mg/kg	> 30 mg/kg		0.25 h	100 mg/kg		0.25 h	> 30 mg/kg	0.5 h		
O=C1NC(=O)C(c2ccccc2)(c2ccccc2)N1 [PHENYTOIN]	0.25 h		> 3000 mg/kg					4 h	30 mg/kg	2 h		
CC(C)[C@@H](N)C(=O)NCCc1ccccc1F	0.25 h	79 mg/kg	500 mg/kg			27 mg/kg		4 h		0.25 h	2.9	>25
CC(C)[C@@H](N)C(=O)NCCc1ccccc1	0.25 h	50 mg/kg	> 30 mg/kg		0.24 h	10 mg/kg	inactive	0.25 h	< 30 mg/kg	0.25 h	5	
CC(C)[C@@H](N)C(=O)NCc1cccc(OC(F)(F)F)c1	0.25 h	30 mg/kg	43 mg/kg		1 h	7.1 mg/kg	inactive	1 h	10 mg/kg	0.25 h	4.2	4.3
CC(C)[C@@H](N)C(=O)Nc1ccccc1	0.5 h	> 30 mg/kg				30 mg/kg	inactive			0.5 h		
CCC(C)C(=O)NCc1ccccc1 (racemic)	0.25 h	165 mg/kg	> 500 mg/kg			56 mg/kg	inactive	0.5 h	51 mg/kg	0.25 h	2.9	>9.8
CC(C)[C@@H](N)C(=S)NCc1ccccc1	0.5 h	30 mg/kg	> 30 mg/kg		0.25 h	30 mg/kg	inactive	0.5 h	< 30 mg/kg	0.5 h		
COC[C@@H](NC(C)=O)C(=O)NCc1ccccc1 [LACOSAMIDE]	0.25 h		> 500 mg/kg					2 h		0.5 h	6	
